# Results collected from several papers.
# Protocols differ between the studies behind these lines.
# Target: Serine/threonine-protein kinase pim-1 (PIM1, Homo sapiens, UniProt P11309)
Structure (SMILES),read-out,mode,technique,tested at,endpoint,result
CCCS(=O)(=O)Nc1ccc(F)c(C(=O)c2c[nH]c3ncc(-c4ccc(Cl)cc4)cc23)c1F,enzyme activity,inhibitor,,1 µM,inhibition,< 10%
O=C(Nc1cnn(-c2csc(C(=O)NC3COC3)c2)c1)Nc1ccccc1Cl,enzyme activity,inhibitor,,5 µM,remaining activity,64.6%
CO[C@H]1CC[C@H](CNc2ccc(S(=O)(=O)NC(=O)c3ccc(N4CCN(CC5=C(c6ccc(Cl)cc6)CC(C)(C)CC5)CC4)cc3Oc3cnc4[nH]ccc4c3)cc2[N+](=O)[O-])CC1,cell-free assay,,competition with immobilised ligand,1 µM,remaining binding,72%
CCOc1cc(-c2nncn2C)ccc1Nc1ncc2cc(C)nc(NCC(C)(C)C)c2n1,enzyme activity,inhibitor,FRET,1 µM,inhibition,< 15%
COc1cc(Nc2c(C#N)cnc3cc(OCCCN4CCN(C)CC4)c(OC)cc23)c(Cl)cc1Cl,cell-free assay,,,0.5 µM,remaining signal,99.2%
O=C(N[C@H]1CCCCC/C=C\C2C[C@@]2(C(=O)O)NC(=O)[C@@H]2C[C@@H](Oc3ccncc3)CN2C1=O)OC1CCCC1 (stereo partly drawn),binding,,competition with immobilised ligand,1 µM,remaining binding,100%
CCN(CC)CCNC(=O)c1c(C)[nH]c(/C=C2\C(=O)Nc3ccc(F)cc32)c1C,cell-free assay,,,0.5 µM,remaining signal,94.4%
Nc1nc(Nc2ccccc2)sc1C(=O)c1c(F)cccc1F,enzyme activity,inhibitor,,10 µM,remaining activity,79%
O=C(Nc1ccc(Oc2ccc(F)cc2)cc1)N1CCc2ncccc2[C@H]1c1ccc(F)cc1,cell-free assay,,competition with immobilised ligand,1 µM,remaining binding,99%
Cc1cnc(NC2CCOCC2)nc1-n1cnc(C(=O)NC(CN)c2cc(F)cc(Cl)c2)c1 (stereo not drawn),enzyme activity,inhibitor,radiometric,1 µM,remaining activity,90%
Nc1c(C(=O)NCc2ccc(C(=O)NCCCC3CCCCC3)cc2)cnn1-c1ccccc1,cell-free assay,,competition with immobilised ligand,0.1 µM,remaining binding,93%
COc1cc2ncnc(Nc3ccc(Oc4ccccc4)cc3C)c2cc1OC,enzyme activity,inhibitor,,1 µM,inhibition,-4%
COCCOc1nc(-c2ccc(Cl)nc2)nc2c1CN(C(=O)c1ncn3ccccc13)CC2,cell-free assay,,competition with immobilised ligand,0.1 µM,remaining binding,100%
Cn1c(=O)n(-c2ccc(C(C)(C)C#N)cc2)c2c3cc(-c4cnc5ccccc5c4)ccc3ncc21,enzyme activity,inhibitor,,10 µM,remaining activity,92%
Nc1ncnc2c1ncn2[C@@H]1O[C@H](COP(=O)(O)OP(=O)(O)OP(=O)(O)O)[C@@H](O)[C@H]1O,enzyme activity,substrate,radiometric,,Km,48 µM
CS(=O)(=O)Nc1cccc(-c2csc(NC(=O)CSc3nc4nccnc4c(=O)n3CCc3ccccc3)n2)c1,enzyme activity,inhibitor,,10 µM,inhibition,0%
COc1cc(Nc2cnc(C#N)c(O[C@H](C)CN(C)C)n2)ncc1-c1cnn(C)c1,enzyme activity,inhibitor,radiometric,10 µM,remaining activity,22%
CNC(=O)c1cc(Oc2ccc(NC(=O)Nc3ccc(Cl)c(C(F)(F)F)c3)cc2)ccn1,enzyme activity,inhibitor,,10 µM,inhibition,5%
